Screening results as filed in PubChem.
Sampled rows, rich in hits. Any-hit rate of the full collection: about 2.4%.
DNMT1 block: blocks human DNA methyltransferase DNMT1; P26358; DNMT1 molecular beacon, Hinp1I cleavage, fluorescence; inhibition (reported as % activation of signal), % at 10 µM; hit rate 0.83% among 360,000; AID 588458; in the data active = inhibition above about 50%
SUMO1-SIM PPI: SUMO1-SIM interaction modulation. P63165. SUMO1 binding to a labelled peptide, TR-FRET, 1 h. inhibition, % at 20 µM. hit rate 0.33% among 360,000. AID 602429; in the data active = inhibition above about 37%
Target sequence (P63165 whole entry, looked up): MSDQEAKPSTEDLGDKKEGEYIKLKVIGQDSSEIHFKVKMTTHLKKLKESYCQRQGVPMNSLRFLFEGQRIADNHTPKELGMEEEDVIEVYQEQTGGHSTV
Scp-1 inhibitor: blocks human Scp-1 phosphatase activity; Q9GZU7; Recombinant Scp1, phosphopeptide, malachite green phosphate absorbance; inhibition, % at 20 µM; hit rate 0.88% among 340,000; AID 493091;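 active = inhibition above about 50% at 20 µM, limit read from the data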
Target sequence (Q9GZU7 76-261 limits assumed): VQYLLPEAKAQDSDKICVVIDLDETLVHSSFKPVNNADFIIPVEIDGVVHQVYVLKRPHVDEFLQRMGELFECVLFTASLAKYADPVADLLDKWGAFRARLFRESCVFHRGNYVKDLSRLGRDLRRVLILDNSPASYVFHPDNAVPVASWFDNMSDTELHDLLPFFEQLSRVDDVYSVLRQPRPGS
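Assay system: SCP-1 catalytic fragment, aa 76-261 | Buffer or medium: Tris acetate buffer pH 5.5 with MgCl2 and Tween-20 | Compound: One concentration, 20 µM, with 1.0% DMSO | Also added: Phospho 17-mer peptide substrate | Signal: Absorbance at 630 nm | Incubation: 45 min enzyme reaction at room temperature | Measure: % inhibition of SCP-1 phosphate liberation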
STEP block: STEP (human) phosphatase inhibition; P54829; recombinant STEP, OMFP fluorogenic substrate, fluorescence; inhibition, % at 20 µM; hit rate 0.25% among 360,000; AID 588621;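 active = inhibition at 20 µM, scaled per plate between control wells, above about 37%, limit read from the data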
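Assay system: isolated STEP enzyme. Buffer or medium: pH 6.0 Bis-Tris with DTT and Tween 20. Also added: fluorogenic phosphatase substrate OMFP at 25 µM final. Dosing: 20 µM, 1% DMSO. Timing: 20 min reaction, room temperature, in the dark. Measured by: fluorescence intensity, excitation 480 nm, emission 540 nm. Evaluation: normalized % inhibition.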
NadD block: blocks S. aureus nicotinate mononucleotide adenylyltransferase | purified NadD enzyme, colorimetric absorbance read-out | inhibition, % at 20 µM | hit rate 0.78% among 360,000; in the data active = inhibition above about 26%
LMPTP block: LMPTP (human) inhibition | P24666 | recombinant LMPTP-A, OMFP fluorogenic substrate, fluorescence intensity | inhibition, % at 20 µM | hit rate 0.22% among 360,000 | AID 651560;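 active = compounds that cut the enzyme signal by at least half of the control window in the single-dose screen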
Target sequence (P24666 whole entry, looked up): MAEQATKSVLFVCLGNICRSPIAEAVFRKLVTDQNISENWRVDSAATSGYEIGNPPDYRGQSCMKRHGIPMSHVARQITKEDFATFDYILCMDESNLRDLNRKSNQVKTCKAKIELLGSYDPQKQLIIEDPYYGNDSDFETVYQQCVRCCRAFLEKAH
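Material: LMPTP-A; amount: 0.625 nM enzyme; doses: single 20 µM dose; times: reaction 50 min, room temperature, dark; technique: fluorescence intensity of OMFP turnover product; benchmarks: no-enzyme and uninhibited controls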
Scp-1 conf: confirmation of human Scp-1 phosphatase inhibitors; recombinant SCP-1 catalytic domain, phosphate release, malachite green absorbance; inhibition, % at 20 µM; shares compounds with Scp-1 inhibitor; AID 540281; hit rate 61% among 2,500
Scp-1 MG ctr: interferes with malachite green readout, flagging false Scp-1 hits | shares compounds with Scp-1 inhibitor | apparent inhibition (interference), % at 20 µM | Colorimetric interference counterscreen, malachite green absorbance 630 nm | 2,500 tested, under 10 active | AID 540313;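 also: compounds added after enzyme reaction finished so only phosphate colour detection is probed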
Hits are given with their value; 0 = inactive; - = not tested or not shown.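 The calls were made as follows, unless noted: active = inhibition of at least 30% at 20 µM; inactive = the rest.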

SMILES	DNMT1 block	SUMO1-SIM PPI	Scp-1 inhibitor	STEP block	NadD block	LMPTP block	others
Cc1cccc(N2C(=O)/C(=C/c3ccc(CN(CCC#N)S(C)(=O)=O)o3)C(=O)NC2=S)c1	58	0	0	0	0	0
COc1ccc(Cc2c(O)[nH]c(=S)[nH]c2=O)cc1	0	0	53	0	0	0	Scp-1 conf=0;Scp-1 MG ctr=0
CCOC(=O)c1ccc(N2C(=O)CC(N3CCC(C#N)(c4ccccc4)CC3)C2=O)cc1 (configuration not stated)	0	0	0	0	0	0
O=C(O)C1C(C(=O)O)C2(Cl)C(Cl)=C(Cl)C1(Cl)C2(Cl)Cl (configuration not stated)	0	0	0	0	0	65
COc1ccc(-n2c(O)c(C(C)=NCCN3CCNCC3)c(=O)[nH]c2=O)cc1	0	0	0	0	0	0
O=C1C(=O)c2cccc3cccc1c23	0	0	0	0	0	0
COc1ccc(-c2nc3ccccc3c(=O)n2-c2nccs2)cc1	0	42	0	0	0	0
CCCCCCn1c(O)c(C=NCCN2CCCCC2)c(=O)[nH]c1=O	0	0	0	0	0	0
O=C1NCN(c2ccccc2)C12CCN(C(c1cc3ccccc3o1)c1nnnn1C1CCCC1)CC2 (configuration not stated)	0	0	-	0	0	0
C=CCOC(=O)C1C(C(=O)O)C2(Cl)C(Cl)=C(Cl)C1(Cl)C2(Cl)Cl (configuration not stated)	0	0	0	0	0	0
Cc1ccc(C)c(OCC(=O)N2CCCN(C)CC2)c1	0	0	0	0	0	0
O=C1NC(=O)C(=Cc2ccc(-c3ccc(F)cc3O)o2)C(=O)N1	0	0	95	0	0	0
CCOc1ccc(N2C(=O)NC(=O)/C(=C\c3ccc(N4CCCCC4)o3)C2=O)cc1	0	0	0	0	0	0
O=C(N/N=C/c1c(O)n(Cc2ccc(F)cc2)c(=O)[nH]c1=O)c1ccccc1	0	0	0	0	0	0
CN1CCCC1C(O)(c1ccccc1)c1ccccc1 (configuration not stated)	0	0	0	0	0	0
O=C(O)CCC(=O)NCCC1=c2ccccc2=N/C1=C\c1c(O)n(Cc2ccc(F)cc2)c(=S)[nH]c1=O	0	0	92	0	0	0
O=C1CC=C2C3CC4N(CCC45c4cc(O)c(O)cc4N1C25)CC3=CCBr (configuration not stated)	91	111	0	84	92	77
Clc1ccc(COC(Cn2ccnc2)c2ccc(Cl)cc2Cl)cc1 (configuration not stated)	0	0	0	0	0	0
COc1ccc(P2(=O)Nc3ccccc3N2)cc1	0	0	55	0	0	0
COCCCn1c(N)c(C(=O)OCCOC)c2nc3ccccc3nc21	0	0	0	0	0	0
COC(=O)c1cn(C(=O)c2cccc3ccccc23)c2ccccc12	0	0	0	0	0	0
COc1ccc(C(=O)CC2(CC(=O)c3ccc(OC)cc3)C(=O)N(C)C(=O)N(C)C2=O)cc1	0	0	0	0	0	0
O=C1NC(=O)C(=Cc2ccco2)C(=O)N1	82	0	0	50	0	0
O=c1[nH]c(=S)n(Cc2ccco2)c(O)c1C=NCc1cccs1	0	0	0	0	0	65
C=Cc1cc(OC)c2c(c1)c(=O)oc1c2cc(OC)c2c(O)ccc(C3OC(C)C(O)C(C)(O)C3O)c21 (configuration not stated)	62	48	81	0	0	0
SMILES	DNMT1 block	SUMO1-SIM PPI	Scp-1 inhibitor	STEP block	NadD block	LMPTP block	others
Nc1ccnn1C1CCNCC1	0	0	0	0	0	0
CC1(c2ccc(Cl)cc2Cl)OCC(Cn2cncn2)O1 (configuration not stated)	0	0	0	0	0	0
O=C1CC=C2C3CC4N(CCC45c4ccccc4N1C25)CC3=CCO (configuration not stated)	0	0	0	0	0	0
O=[N+]([O-])[N-][n+]1cnn(Cc2ccc(Cl)cc2)c1	0	0	0	0	0	0
O=C1NC(=O)C(=Cc2ccc(-c3ccc(Cl)cc3)o2)C(=O)N1	0	0	0	0	39	0
O=C1NC(=S)N(c2ccc(F)cc2)C(=O)/C1=C\c1ccoc1	85	75	74	42	32	0
CN1CCC(n2nccc2N)CC1	0	43	0	0	0	0
Cc1ccsc1/C=C1\C(=O)NC(=S)N(C)C1=O	0	0	0	0	0	0
CCOc1ccc(N2C(=O)/C(=C/c3ccc(C)o3)C(=O)NC2=S)cc1	50	0	0	0	0	0
CCOC(=O)c1c(NS(=O)(=O)c2ccccc2)n(CCCOC)c2nc3ccccc3nc12	0	43	0	0	0	0
O=C1NC(=O)C(=Cc2ccc(-c3ccc(S(=O)(=O)N4CCOCC4)cc3)o2)C(=O)N1	0	0	0	0	0	0
Cc1ccc2c(c1)C1CN(C)CCC1N2S(=O)(=O)c1ccccc1 (configuration not stated)	0	0	0	0	0	0
O=C1C(=O)c2ccccc2-c2ccccc21	105	0	0	36	0	51
Cc1cccc(N2C(=O)NC(=O)/C(=C/c3ccc([N+](=O)[O-])o3)C2=O)c1	-	-	0	-	-	-
CC(C)CNC(=O)c1c(N)n(Cc2ccc3c(c2)OCO3)c2nc3ccccc3nc12	0	46	0	0	0	0
O=C1NC(=O)C(=Cc2ccc(Sc3ccccc3)o2)C(=O)N1	0	0	0	0	0	0
CC(C)OC(=O)Nc1ccc(N=C(N)N[N+](=O)[O-])cc1	0	0	0	0	0	0
CCCCOc1ccc(C(C)=O)cc1Cc1c(O)[nH]c(=S)[nH]c1=O	0	0	0	0	0	0
CC(C)CNc1c2c(nc3ccccc13)CCC2	0	39	0	0	0	0
O=C1NC(=O)N(c2ccc(Cl)cc2)C(=O)/C1=C\c1ccc(Sc2nc3ccccc3[nH]2)o1	0	0	0	0	55	0
Clc1ccc(C(c2ccc(Cl)cc2)n2cc[n+](CC(OCc3ccc(Cl)cc3Cl)c3ccc(Cl)cc3Cl)c2)cc1 (configuration not stated)	0	80	0	0	80	0
CC(C)CCNC(=O)c1c(N)n(Cc2ccc3c(c2)OCO3)c2nc3ccccc3nc12	0	0	0	0	0	0
